Screening results (PubChem BioAssay)
Pyk2 oligo antag: Pyk2 (human) oligomerization antagonism; Q293 cells, Pyk2 FERM NanoBiT luminescence; stronger effect = lower value; z-score (the deposit names both 25 µM and 10 µM); Q14289; 99,000 tested, 0.83% active;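 active = Z-score of -3 or lower, scaled per plate to the spread of control and sample wells; inactive = z-score above -3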;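 also: negative z-score means lost luminescence so less FERM oligomerization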
Target sequence (Q14289 whole entry, looked up): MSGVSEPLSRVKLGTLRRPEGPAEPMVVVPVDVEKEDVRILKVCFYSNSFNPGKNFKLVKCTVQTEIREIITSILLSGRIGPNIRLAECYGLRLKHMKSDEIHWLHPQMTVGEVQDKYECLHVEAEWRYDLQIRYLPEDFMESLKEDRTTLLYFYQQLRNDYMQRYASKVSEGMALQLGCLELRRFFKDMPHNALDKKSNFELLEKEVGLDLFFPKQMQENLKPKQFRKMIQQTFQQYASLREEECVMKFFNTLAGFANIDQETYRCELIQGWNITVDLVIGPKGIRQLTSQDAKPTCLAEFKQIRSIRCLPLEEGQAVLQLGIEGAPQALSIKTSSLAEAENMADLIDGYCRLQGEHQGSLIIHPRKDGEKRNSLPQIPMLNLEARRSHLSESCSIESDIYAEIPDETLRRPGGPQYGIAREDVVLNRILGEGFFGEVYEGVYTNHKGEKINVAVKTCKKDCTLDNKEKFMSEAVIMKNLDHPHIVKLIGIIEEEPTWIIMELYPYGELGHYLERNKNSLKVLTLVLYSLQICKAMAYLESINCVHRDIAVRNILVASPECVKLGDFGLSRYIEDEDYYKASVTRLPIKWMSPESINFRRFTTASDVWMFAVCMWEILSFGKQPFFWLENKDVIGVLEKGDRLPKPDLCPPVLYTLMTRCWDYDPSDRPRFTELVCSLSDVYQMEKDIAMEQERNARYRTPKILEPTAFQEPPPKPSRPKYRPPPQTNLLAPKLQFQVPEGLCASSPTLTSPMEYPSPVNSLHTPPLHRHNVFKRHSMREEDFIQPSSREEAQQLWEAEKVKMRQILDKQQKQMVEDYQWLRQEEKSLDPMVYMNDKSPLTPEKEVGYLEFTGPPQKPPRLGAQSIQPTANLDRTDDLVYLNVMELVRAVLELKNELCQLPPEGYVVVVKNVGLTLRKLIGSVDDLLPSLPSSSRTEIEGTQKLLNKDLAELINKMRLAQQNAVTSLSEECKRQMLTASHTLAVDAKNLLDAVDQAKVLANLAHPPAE
Lung fibro prol: blocks proliferation of human lung fibroblasts; viability, % at 10 µM; AID 719; LL 47 human lung fibroblast viability, ATP luminescence; stronger effect = lower value; 85,000 tested, 1.1% active;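 active = viability at or below 50% in the single dose screen; inactive = viability above 50%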;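 also: compound exposure lasted 72 h before the ATP readout; 100% = median luminescence of untreated cell-only wells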
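Test system: LL 47 human lung fibroblasts / Quantity: 1,150 cells in each well / Medium: IMEM growth medium with 15% fetal bovine serum / Incubation: 72 h compound exposure at 37 °C after overnight plating / Detection: CellTiter-Glo luminescence measuring cellular ATP / Read-out: % viability versus median cells-only luminescence / Benchmarks: cell-only wells, no compound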
H69AR inhibit: growth inhibitors of human H69AR lung tumor cells; H69AR lung tumor viability, ATP luminescence, 72 h; stronger effect = lower value; 85,000 tested, 6% active; viability, % at 10 µM;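 active = viability at or below 40%; inactive = viability above 40%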;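 also: multidrug resistant small cell line overexpressing MRP-1 efflux transporter; 100% = mean luminescence of untreated control wells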
MT1-MMP txn act: MT1-MMP promoter transcription activation; HT1080 MT1-MMP promoter luciferase reporter, luminescence, overnight; stronger effect = higher value; activation factor at 10 µM; 86,000 tested, 0.16% active;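 active = activation factor of at least 2 for MT1-MMP transcription at 10 µM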
Jurkat tox 60K: cytotoxicity toward Jurkat cells. Jurkat E6.1 viability, ATP luminescence, 48 h. inhibition, % at 4 µM. 56,000 tested, 1.2% active;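 active = inhibition above the mean inhibition of all tested compounds plus 3 SD, cut at about 28% in these data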
HUVEC inhibit: human endothelial cell proliferation inhibition | 86,000 tested, 1.1% active | viability, % at 10 µM (by protocol) | HUVEC proliferation, CellTiter-Glo luminescence, 72 h; stronger effect = lower value | AID 648;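 active = viability at or below 30%; inactive = viability above 30%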;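 also: 100% = median luminescence of DMSO-only cell control wells on each plate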
Starred values were filed as active, the others as inactive; . = not tested or not shown. Most compounds without a hit are left out; they make up all but 5.9% or so of the library.

SMILES	Pyk2 oligo antag	Lung fibro prol	H69AR inhibit	MT1-MMP txn act	Jurkat tox 60K	HUVEC inhibit
COC(=O)c1ccc(CN2[C@H](C(=O)OC)C[C@@]3(O)[C@@H](O)[C@@H](O)[C@@H](O)C[C@@H]23)cc1	.	.	.	1.1	.	.
CCN1C=CC(=C2C(=O)c3ccccc3C2=O)C=C1	-0.5	69	27*	.	33	61
CCOc1ccc(NC(=O)CCN2CCCCC2)cc1	0.03	.	97	1.1	-3	93
COc1ccc(C(=O)Cn2c(NCCO)nc3ccccc32)cc1OC	1.2	102	88	1.2	.	96
Oc1ccccc1-c1cc(-c2ccccc2Cl)[nH]n1	-0.63	101	22*	0.7	6	25*
Cc1c(Cl)cccc1Nc1nc(N)nc(CSc2ncccn2)n1	-0.75	85	1.4*	.	0	100
CCOC(=O)c1sc(=NC(=O)c2ccc(OC)c(OC)c2)n(C)c1C	0.92	97	20*	1.2	4	77
CC(C)c1nc(SCC(=O)N2CCCc3ccccc32)c2c(=O)n(C)c(=O)n(C)c2n1	.	84	14*	.	.	57
CCN1CCN(c2ncc3c(n2)CC(c2ccc(OC)c(OC)c2)CC3=O)CC1 (centres undefined)	1.4	74	19*	1.2	25	81
Cc1ccc(-n2c(=O)c3sccc3n(CC(=O)NCc3ccco3)c2=O)cc1	0.81	99	80	1.1	-8	99
COc1cc(NC(=O)c2ccco2)c(OC)cc1NC(=O)c1cc(OC)c(OC)c(OC)c1	-0.01	107	24*	1.1	-1	71
O=C(CN(c1ccc(F)cc1)S(=O)(=O)c1ccc2c(c1)OCCO2)Nc1ccccc1	-2.6	98	75	1.2	.	103
COc1ccc(/C=C/C(=O)NCC(=O)N/N=C/c2cc(Br)ccc2OCc2ccccc2)cc1	0.29	78	7.4*	1	.	46
CC(C)(C)c1cc(C(=O)N/N=C/c2ccc(O)cc2)n(-c2ccccc2)n1	-1.8	.	.	.	.	.
O=C(c1cccs1)n1nc(-c2ccc(Cl)cc2)nc1NCc1ccco1	-0.17	98	77	1.5	.	95
O=C(O)c1ccc2c3c(ncnc13)-c1ccccc1C2=O	.	23*	65	1	6	41
C=C(C)COc1ccc(-c2ncncc2Oc2ccc(OC)cc2)c(O)c1	-0.76	98	48	1.1	4	89
Cc1ccc(C)c(N2CCN(S(=O)(=O)c3ccc4[nH]c(=O)c(=O)[nH]c4c3)CC2)c1	0.24	101	73	1.2	8	90
CCN(CC)CCNc1nc2cc(OC)c(OC)cc2c2nc(-c3ccccc3)nn12	0.7	2.7*	15*	1.2	.	11*
CCOc1cc(C2CC(=O)c3c(ccc4ccccc34)N2)ccc1O (centres undefined)	-1.6	.	.	.	.	.
CC(C)(C)c1ccccc1OCCCCCNCCO	-0.72	79	11*	1	4	91
COc1ccc(CCC(=O)N2CCN(C3CCCCC3)CC2)cc1	-0.14	17*	91	1.1	-1	95
CNC(=S)N/N=C1\C(=O)c2cccc3cccc1c23	-1.4	46*	13*	1.2	.	39
O=C(CS(=O)(=O)Cc1ccccc1)N1CCN(c2cccc(C(F)(F)F)c2)CC1	-0.48	100	93	1.1	1	97
C(=C\c1ccccc1)/CSc1nnc(-c2ccccn2)n1Cc1ccco1	-0.71	43*	19*	0.5	86*	41
SMILES	Pyk2 oligo antag	Lung fibro prol	H69AR inhibit	MT1-MMP txn act	Jurkat tox 60K	HUVEC inhibit
COC(=O)[C@@]1(Cc2ccc(F)cc2)[C@H]2c3cc(C(=O)N(C)C)n(CCc4ccc(O)c(O)c4)c3C[C@H]2CN1C(=O)c1ccccc1	.	.	.	1.1	.	.
CCOc1ccccc1C(=O)Nc1ccc(-c2nnc(-c3ccc(C)cc3)o2)cc1	.	101	99	1	1	102
CCOC(=O)C1=C(Nc2ccc(Br)cc2)CC(C)(O)C(C(=O)OCC)C1c1ccccc1 (centres undefined)	-0.65	.	.	.	.	.
CCOC(=O)C1=C(CNCc2ccc(C)cc2)NC(=O)NC1c1ccc(OC)cc1 (centres undefined)	-0.31	97	50	1.1	35*	94
Cc1ccc2cc(CN(CC3CCCO3)S(=O)(=O)c3c(C)ccc4nsnc34)c(=O)[nH]c2c1 (centres undefined)	-2.2	89	82	1.2	-7	107
COc1ccc(Nc2nc(N)nc(CN3CCC(Cc4ccccc4)CC3)n2)cc1	.	65	102	1.2	9	36
Cc1ccn(C(=O)c2cc3c(C)nn(-c4ccccc4)c3s2)n1	1.3	110	81	1.1	.	53
O=C(Cn1c(-c2cncs2)nc2ccccc21)NCCc1ccccc1	.	99	18*	1.3	3	101
C[C@@H]1C[C@H](Nc2ccccc2)c2ccccc2N1C(=O)c1cccnc1	0.55	94	20*	1	.	89
Cc1ccc(OCc2nc(-c3ccccn3)n[nH]2)cc1	0.43	100	33*	1.5	.	82
Cc1ccc(NC(=O)COc2ccc(/C(N)=N/O)cc2)cc1C	.	102	73	.	.	74
O=C(Nc1ccccc1)Nc1cc(Cl)cc(Cl)c1	-2.4	54	1.8*	1	.	28*
Cc1ccc(NC(=O)CSc2nnc(-c3ccc(S(=O)(=O)N4CCCC4)cc3)o2)cc1C	-0.02	92	32*	1.2	-4	53
Cc1ccc2[nH]c(=O)c(CN(CCN3CCOCC3)C(=O)Nc3ccc(F)cc3)cc2c1	1.6	96	39*	1	6	90
O=[N+]([O-])c1ccc(Nc2nc(N/N=C\c3ccc4c(c3)OCO4)nc(N3CCCCC3)n2)cc1	-1.8	.	.	.	.	.
O=C(CCn1c(=O)oc2ccccc21)Nc1ccc2c(c1)OCCO2	.	116	92	.	-3	94
CC[C@H](C)C(=O)O[C@H]1C[C@@H](C)C=C2C=C[C@H](C)[C@H](CC[C@@H]3C[C@@H](O)CC(=O)O3)[C@H]21	.	46*	46	0.7	.	17*
COc1ccc2[nH]c(=O)c(CNc3cccc(C)c3)cc2c1	0.88	98	57	1.1	.	96
COc1ccc(-n2c(COc3ccc(Cl)cc3)nnc2SCc2ccc(C#N)cc2)cc1	-1.5	91	32*	1.1	.	90
CCc1[nH]nc2c1C(c1ccc(Br)s1)C(C#N)=C(N)O2 (centres undefined)	0.02	24*	1.7*	1.1	.	69
CCN(CC)C(=O)c1ccc(S(=O)(=O)N2CCC(c3nc4ccccc4s3)CC2)cc1	-1.2	96	48	1.2	.	82
CCOC(=O)c1[nH]c2ccc(OC)cc2c1NC(=O)OC	0.04	105	93	1.1	6	81
COc1ccccc1C(=O)Nc1nc(-c2ccc(S(=O)(=O)N3CCOCC3)cc2)cs1	-1.9	23*	45	0.8	.	49
O=C(CCCCn1c(=O)c2ccccc2n(Cc2ccc(F)cc2)c1=O)NCc1ccco1	-0.81	70	22*	1.1	37*	56
CC1CCN(C(=O)CSc2nnc(-c3cccnc3)n2C2CCCCC2)CC1	-0.49	.	26*	1.1	0	101
CCOc1ccc(-c2nnc3sc(-c4c(OC)cccc4OC)nn23)cc1	.	74	35*	1.3	.	73
Cc1ccc(OCc2nn3c(-c4ccco4)nnc3s2)cc1	1.1	111	94	1.2	3	96
COc1ccccc1Nc1nc(N)nc(CN2CCC(Cc3ccccc3)CC2)n1	0.41	92	40*	1	-1	72
